The values below come from ChEMBL document CHEMBL4354840, “Discovery of a Small Side Cavity in Sphingosine Kinase 2 that Enhances Inhibitor Potency and Selectivity” (J Med Chem, 2020).

The structures appear in SMILES notation. Calls of active or inactive are those of the source. The rule behind the calls is not given here.

Data set [1] deals with T1, Sphingosine kinase 2 (Homo sapiens) (UniProt Q9NRA0).
T1 sequence (whole entry): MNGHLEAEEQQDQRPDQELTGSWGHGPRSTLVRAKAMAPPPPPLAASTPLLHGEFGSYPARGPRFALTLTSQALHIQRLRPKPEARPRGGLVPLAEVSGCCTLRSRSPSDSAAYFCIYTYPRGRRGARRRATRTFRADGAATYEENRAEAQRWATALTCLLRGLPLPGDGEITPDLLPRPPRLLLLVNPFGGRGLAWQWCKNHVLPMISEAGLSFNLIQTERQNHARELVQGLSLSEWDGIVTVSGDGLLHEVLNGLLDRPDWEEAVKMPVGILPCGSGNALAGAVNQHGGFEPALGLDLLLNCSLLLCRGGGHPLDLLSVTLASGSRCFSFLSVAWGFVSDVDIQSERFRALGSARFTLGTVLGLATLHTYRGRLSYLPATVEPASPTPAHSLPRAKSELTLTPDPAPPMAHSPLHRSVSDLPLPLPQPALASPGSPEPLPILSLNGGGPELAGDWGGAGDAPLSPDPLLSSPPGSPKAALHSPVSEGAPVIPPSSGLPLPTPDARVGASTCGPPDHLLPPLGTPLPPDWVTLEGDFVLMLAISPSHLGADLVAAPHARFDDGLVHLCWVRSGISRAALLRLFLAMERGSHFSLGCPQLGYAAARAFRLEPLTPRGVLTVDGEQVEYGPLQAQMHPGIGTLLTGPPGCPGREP
Kind of data set: Inhibition of recombinant human SphK2 transfected in HEK293T cells at 0.3 uM using D-erythro-sphingosine as substrate incubated for 20 mins in presence of [gamma32P]-ATP by liquid scintillation counting method relative to control. Type of data set: cell-based. Summed up:
(§1)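 Human SphK2 recombinant protein isolated from cell lysate. Reaction contained 10 μM sphingosine and 250 μM γ-[32P]ATP, with or without inhibitor. Product was read by scintillation counting. Activity is expressed as % of the no-inhibitor control. Compounds were tested at 1.0 and 0.3 μM in triplicate.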

In data set [2] the test system is Saccharomyces cerevisiae. Briefly: Toxicity against Saccharomyces cerevisiae KYA1 assessed as cell death at >3 uM incubated for 24 to 48 hrs. In kind it is organism-based. The conditions noted are these: in vivo.
The target of data set [3] is T2, Sphingosine kinase 2 (Homo sapiens, UniProt Q9NRA0).
T2 sequence (Q9NRA0 whole entry): T1 sequence (whole entry)
Kind of data set: Inhibition of recombinant human SphK2 expressed in baculovirus infected Sf9 cells assessed as decrease in [33P]S1P production using varying level of D-erythro-sphingosine as substrate in presence of [gamma33P]-ATP by scintillation proximity assay.

Data set [4] relates to Rattus norvegicus. Kind of data set: Decrease in sphingosine-1-phosphate level in rat blood at 10 mg/kg relative to control. In kind it is functional.
Data set [5] addresses T3, Sphingosine kinase 2 (Mus musculus, UniProt Q9JIA7).
T3 sequence (Q9JIA7 whole entry): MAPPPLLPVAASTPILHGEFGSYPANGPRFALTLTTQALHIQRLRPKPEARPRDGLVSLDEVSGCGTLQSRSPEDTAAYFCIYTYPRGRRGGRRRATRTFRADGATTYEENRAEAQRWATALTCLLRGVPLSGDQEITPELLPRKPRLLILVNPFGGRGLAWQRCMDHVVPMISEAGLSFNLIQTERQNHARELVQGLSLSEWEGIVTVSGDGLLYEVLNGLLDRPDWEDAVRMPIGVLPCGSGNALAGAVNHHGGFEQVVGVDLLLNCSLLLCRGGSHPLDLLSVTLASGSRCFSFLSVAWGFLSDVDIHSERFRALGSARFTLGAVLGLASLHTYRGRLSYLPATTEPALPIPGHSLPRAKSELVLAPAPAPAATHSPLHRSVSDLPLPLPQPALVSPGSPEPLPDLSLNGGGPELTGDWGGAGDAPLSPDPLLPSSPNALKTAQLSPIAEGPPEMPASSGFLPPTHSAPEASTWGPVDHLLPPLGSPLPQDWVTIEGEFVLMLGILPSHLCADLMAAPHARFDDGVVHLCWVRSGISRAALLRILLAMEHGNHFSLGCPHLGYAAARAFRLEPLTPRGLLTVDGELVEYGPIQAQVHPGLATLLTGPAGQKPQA
Briefly: Inhibition of recombinant mouse SphK2 expressed in baculovirus infected Sf9 insect cells using D-erythro-sphingosine as substrate measured after 30 mins in presence of [gamma32P]-ATP by liquid scintillation counting method.

Data set [6] deals with T1, Sphingosine kinase 2 (Homo sapiens). Briefly: Inhibition of recombinant human SphK2 transfected in HEK293T cells at 1 uM using D-erythro-sphingosine as substrate incubated for 20 mins in presence of [gamma32P]-ATP by liquid scintillation counting method relative to control. In a few lines: as §1
In data set [7] the test system is Mus musculus. Kind of data set: In vivo inhibition of SphK2 in C57BL/6 mouse assessed as Cmax required for two-fold increase in sphingosine-1-phosphate level in blood at 10 mg/kg, ip administered as single dose measured after 4 hrs by LC-MS/MS analysis. In kind it is functional, organism-based. Further details: dose 10 mg/kg. In a few lines:
(§2)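 Male C57BL/6 mice, 8–10 weeks old, received a single i.p. dose of vehicle or 10 mg/kg inhibitor in 2% hydroxypropyl-β-cyclodextrin. Retro-orbital whole blood was taken at 0.5, 1, 2, 4, 6 and 8 h. 10 μL of blood was analysed by LC/MS for S1P and compound. Groups were compared to vehicle by unpaired t-test.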

Data set [8] has as its system Mus musculus. Kind of data set: In vivo inhibition of SphK2 in C57BL/6 mouse assessed as increase in sphingosine-1-phosphate level in blood at 10 mg/kg, ip administered as single dose and measured at 4 hrs post-treatment by LC-MS/MS analysis relative to control. In kind it is functional. Summed up: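 Male C57BL/6 mice, 8–10 weeks old, given one i.p. injection of 10 mg/kg or vehicle (2% hydroxypropyl-β-cyclodextrin). Whole blood taken from the retro-orbital sinus at 0.5, 1, 2, 4, 6 and 8 h. 10 μL of blood processed for S1P by LC-MS/MS. S1P compared with vehicle-injected controls by unpaired t-test.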

In data set [9] the test system is Mus musculus. Briefly: In vivo inhibition of SphK2 in C57BL/6 mouse assessed as increase in sphingosine-1-phosphate level in blood at 10 mg/kg, ip administered as single dose and measured upto 6 hrs post-treatment by LC-MS/MS analysis. In kind it is functional, organism-based. In a few lines: as §2

Usually inhibition stands for the percentage by which the read-out fell short of the control. The Ki is a dissociation constant, usually derived from enzyme kinetics or from competition with a known ligand. In general, inhibition in vivo refers to the change of the read-out against control, counted positive when it falls. A higher inhibition in vivo goes with a strong effect.

For the molecule `N=C(N)N1CCC[C@H]1c1nc(-c2ccc(OCc3ccc(C(F)(F)F)cc3)cc2Cl)no1`, the inhibition in data set [1] came out at 40%. Still for that read-out and setting: in the case of `N=C(N)N1CCC[C@H]1c1nc(-c2ccc(OCc3ccc(C(F)(F)F)cc3)c(Cl)c2)no1` it was 33%; in that of `N=C(N)N1CCC[C@H]1c1nc(-c2ccc(OCc3ccc(C(F)(F)F)cc3)c(-c3ccc(C(F)(F)F)cc3)c2)no1`, 12%. For the molecule `C=CCc1cc(-c2noc([C@@H]3CCCN3C(=N)N)n2)ccc1OCc1ccc(C(F)(F)F)cc1.Cl`, the inhibition in data set [1] worked out at 59%. Also, the Activity entry in [2] is on record as “Toxic”. Take `CC(C)(C)c1cc(-c2noc([C@@H]3CCCN3C(=N)N)n2)ccc1OCc1ccc(C(F)(F)F)cc1.Cl`: the inhibition in [1] came out at 66%. For the same molecule, the inhibitory constant (Ki) in [3] stood at 197 nM. Also, the Activity result in [2] is recorded as “Toxic”. `CCCCCCCCc1ccc(-c2noc(C[C@@H]3CCCN3C(=N)N)n2)cc1` came in with an inhibition in vivo at 10 mg/kg in data set [4] of 80%. Regarding `N=C(N)N1CCC[C@H]1c1nc(-c2ccc(OCc3ccc(C(F)(F)F)cc3)c(-c3ccc(F)cc3)c2)no1`, the inhibition in [1] was 31%. With `CCCCCCCCOc1ccc(-c2noc([C@@H]3CCCN3C(=N)N)n2)cc1C(F)(F)F`, the Ki in data set [5] came out at 400 nM. Regarding `N=C(N)N1CCC[C@H]1c1nc(-c2ccc(OCc3ccc(C(F)(F)F)cc3)cc2C(F)(F)F)no1`, in data set [1], the inhibition amounted to 35%. Same read-out and setting: in the case of `N=C(N)N1CCC[C@H]1c1nc(-c2ccc(OCc3ccc(C(F)(F)F)cc3)c(Br)c2)no1` it was 24%.

Turning to `Cl.N=C(N)N1CCC[C@H]1c1nc(-c2ccc(OCc3ccc(C(F)(F)F)cc3)c(C(F)(F)F)c2)no1`, the inhibition in data set [6] was 77%; in [1], 65%. For the same molecule, the inhibitory constant (Ki) in data set [3] was determined as 89 nM. Moreover, the Cmax in data set [7] worked out at 8 µM. For the same molecule, the “fold change (FC)” value in [8] was found to be 2. Besides, in [9], the inhibition result was “Active”. Moreover, the Activity entry in data set [2] is “Toxic”. For `Cc1cc(-c2noc([C@@H]3CCCN3C(=N)N)n2)ccc1OCc1ccc(C(F)(F)F)cc1`, the inhibition in [1] came out at 3%. Take `CCc1cc(-c2noc([C@@H]3CCCN3C(=N)N)n2)ccc1OCc1ccc(C(F)(F)F)cc1.Cl`: the inhibition in data set [1] is 42%. Moreover, in data set [2], the Activity entry is “Toxic”. With `N=C(N)N1CCC[C@H]1c1nc(-c2ccc(OCc3ccc(C(F)(F)F)cc3)c(F)c2)no1`, the inhibition in data set [1] was 23%. As for `CC(C)c1cc(-c2noc([C@@H]3CCCN3C(=N)N)n2)ccc1OCc1ccc(C(F)(F)F)cc1.Cl`, in [1], the inhibition came out at 67%. In data set [3], the Ki was determined as 192 nM. In data set [2], the Activity entry was “Toxic”. For `CCCc1cc(-c2noc([C@@H]3CCCN3C(=N)N)n2)ccc1OCc1ccc(C(F)(F)F)cc1.Cl` the same measures were 60%, 201 nM and “Toxic”. Regarding `N=C(N)N1CCC[C@H]1c1nc(-c2ccc(OCc3ccc(C(F)(F)F)cc3)c([N+](=O)[O-])c2)no1`, the inhibition in [1] is 33%. The same measure, in the same setting: the result for `COc1cc(-c2noc([C@@H]3CCCN3C(=N)N)n2)ccc1OCc1ccc(C(F)(F)F)cc1` reads 15%; that for `Cc1cc(-c2noc([C@@H]3CCCN3C(=N)N)n2)cc(C)c1OCc1ccc(C(F)(F)F)cc1`, 23%. Same read-out and setting: in the case of `N=C(N)N1CCC[C@H]1c1nc(-c2ccc(OCc3ccc(C(F)(F)F)cc3)cc2)no1` it was 2%. Turning to `Cl.N=C(N)N1CCC[C@H]1c1nc(-c2ccc(OCc3ccc(C(F)(F)F)cc3)c(C3CC3)c2)no1`, in data set [1], the inhibition came out at 52%. Besides, the inhibition constant Ki in [3] came to 186 nM. Moreover, the Activity result in data set [2] is on record as “Toxic”. As to `CCCCCCCCOc1ccc(-c2noc([C@@H]3CCCN3C(=N)N)n2)cc1`, the inhibition is 8% in data set [6] and 3% in data set [1]. Take `N=C(N)N1CCC[C@H]1c1nc(-c2ccc(OCc3ccc(C(F)(F)F)cc3)c(-c3ccncc3)c2)no1`: the inhibition in data set [1] is 8%. On the same count and under the same terms, the result for `N=C(N)N1CCC[C@H]1c1nc(-c2ccc(OCc3ccc(C(F)(F)F)cc3)c(-c3ccccc3)c2)no1` reads 28%.
